Values after ≈ are worked out from the molar mass of the structure shown.
What was measured:
Pseudomonas aeruginosa = test: Antibacterial activity against Pseudomonas aeruginosa ATCC 27853 after 18 hrs; type: functional; conditions: ATCC 27853, 18 h
Procedure, shortened: (§1)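 Broth microdilution in Nutrient Broth No. 2; stocks in ethanol diluted to 0.01–128 µg/ml (triclosan) or 0.25–256 µg/ml (glycosides). Overnight 37 °C NB2 cultures diluted 1 in 10^4 in saline and added to the dilutions. Incubation at 37 °C with agitation, OD read every 15 min; MIC is the lowest concentration preventing any OD rise after 18 h.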

Escherichia coli [1] = test: Antibacterial activity against Escherichia coli ATCC 25922 after 18 hrs; type: functional; conditions: ATCC 25922, 18 h; procedure, shortened: as §1
[2] = Antibacterial activity against Salmonella enterica subspecies enterica serotype Arizonae OCC 706 after 18 hrs; type: functional, Salmonella enterica subsp. enterica serovar Arizonae; conditions: OCC 706, 18 h; procedure, shortened: as §1
Serratia marcescens = test: Antibacterial activity against Serratia marcescens OCC 217 after 18 hrs; type: functional; conditions: OCC 217, 18 h; procedure, shortened: as §1
Proteus vulgaris = test: Antibacterial activity against Proteus vulgaris OCC 195 after 18 hrs; type: functional; conditions: OCC 195, 18 h; procedure, shortened: as §1
[3] = tested on: Salmonella enterica subsp. enterica serovar Abony; test: Antibacterial activity against Salmonella enterica subspecies enterica serotype Abony NCTC 6017 after 18 hrs; type: functional; conditions: NCTC 6017, 18 h; procedure, shortened: as §1
Escherichia coli [4] = test: Antibacterial activity against Escherichia coli 700728 after 18 hrs; type: functional; conditions: Escherichia coli, 700728, 18 h; procedure, shortened: as §1
[5] = tested on: Staphylococcus epidermidis; test: Antibacterial activity against Staphylococcus epidermidis 155 after 18 hrs; type: functional; conditions: Staphylococcus epidermidis, 155, 18 h; procedure, shortened: as §1
Escherichia hermannii = test: Antibacterial activity against Escherichia hermannii 33650 after 18 hrs; type: functional; conditions: Atlantibacter hermannii, 33650, 18 h; procedure, shortened: as §1
Salmonella typhimurium = test: Antibacterial activity against Salmonella enterica subspecies enterica serotype typhimurium ATCC 14028 after 18 hrs; type: functional, Salmonella enterica subsp. enterica serovar Typhimurium; conditions: ATCC 14028, 18 h; procedure, shortened: as §1
[6] = Antibacterial activity against Salmonella enterica subspecies enterica serotype Indiana OCC 597 after 18 hrs; type: functional, Salmonella enterica subsp. enterica serovar Indiana; conditions: OCC 597, 18 h; procedure, shortened: as §1
[7] = Antibacterial activity against Enterobacter cloacae ATCC 13047 after 18 hrs; type: functional, Enterobacter cloacae subsp. cloacae; conditions: ATCC 13047, 18 h; procedure, shortened: as §1
Streptococcus agalactiae = test: Antibacterial activity against Streptococcus agalactiae OCC 182 after 18 hrs; type: functional; conditions: OCC 182, 18 h
Procedure, shortened: (§2)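 Broth microdilution in Nutrient Broth No. 2. Ethanol stocks were diluted in broth to 0.01–128 µg/ml for triclosan and 0.25–256 µg/ml for glycosides. Overnight 37°C NB2 cultures were diluted 1 in 10^4 in saline and added to the wells. Plates were incubated at 37°C with OD read every 15 min after agitation. MIC was the lowest concentration giving no OD increase at 18 h.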

Cronobacter sakazakii = test: Antibacterial activity against Cronobacter sakazakii 29544 after 18 hrs; type: functional; conditions: Cronobacter sakazakii, 29544, 18 h; procedure, shortened: as §1
Escherichia coli [8] = test: Antibacterial activity against Escherichia coli ATCC 10536 after 18 hrs; type: functional; conditions: ATCC 10536, 18 h; procedure, shortened: as §1
Streptococcus pneumoniae = test: Antibacterial activity against Streptococcus pneumoniae 6305 after 18 hrs; type: functional; conditions: Streptococcus pneumoniae, 6305, 18 h; procedure, shortened: as §2
Klebsiella aerogenes = test: Antibacterial activity against Klebsiella aerogenes NCTC 8167 after 18 hrs; type: functional; conditions: NCTC 8167, 18 h; procedure, shortened: as §1
Enterococcus faecium = test: Antibacterial activity against Enterococcus faecium ATCC 19434 after 18 hrs; type: functional; conditions: ATCC 19434, 18 h; procedure, shortened: as §1
[9] = Antibacterial activity against Salmonella enterica subspecies enterica serotype Infantis OCC 2133 after 18 hrs; type: functional, Salmonella enterica subsp. enterica serovar Infantis; conditions: OCC 2133, 18 h; procedure, shortened: as §1
Staphylococcus aureus [10] = test: Antibacterial activity against Staphylococcus aureus ATCC 25923 after 18 hrs; type: functional; conditions: ATCC 25923, 18 h; procedure, shortened: as §1
[11] = Antibacterial activity against Salmonella enterica subspecies enterica serotype Poona NCTC 4840 after 18 hrs; type: functional, Salmonella enterica subsp. enterica serovar Poona; conditions: NCTC 4840, 18 h; procedure, shortened: as §1
Salmonella enteritidis = test: Antibacterial activity against Salmonella enterica subspecies enterica serotype Enteritidis 13076 after 18 hrs; type: functional, Salmonella enterica subsp. enterica serovar Enteritidis; conditions: Salmonella enterica, 13076, 18 h; procedure, shortened: as §1
Escherichia coli [12] = test: Antibacterial activity against Escherichia coli NCTC 13216 after 18 hrs; type: functional; conditions: NCTC 13216, 18 h; procedure, shortened: as §1
Staphylococcus aureus [13] = test: Antibacterial activity against Staphylococcus aureus ATCC 6538 after 18 hrs; type: functional; conditions: ATCC 6538, 18 h; procedure, shortened: as §1
Escherichia coli [14] = test: Antibacterial activity against Escherichia coli ATCC 11775 after 18 hrs; type: functional; procedure, shortened: as §1
Citrobacter freundii = test: Antibacterial activity against Citrobacter freundii OCC 851 after 18 hrs; type: functional; conditions: OCC 851, 18 h; procedure, shortened: as §1
[15] = Antibacterial activity against Salmonella enterica subspecies enterica serotype Nottingham NCTC 7832 after 18 hrs; type: functional, Salmonella enterica subsp. enterica serovar Nottingham; conditions: NCTC 7832, 18 h; procedure, shortened: as §1
Escherichia coli [16] = test: Antibacterial activity against Escherichia coli ATCC 35218 after 18 hrs; type: functional; conditions: ATCC 35218, 18 h; procedure, shortened: as §1

## O[C@@H]1[C@@H](Oc2cc(Cl)ccc2Oc2ccc(Cl)cc2Cl)OC[C@@H](O)[C@H]1O
Pseudomonas aeruginosa
  MIC: > 256 µg/mL
Escherichia coli [1]
  MIC: 0.5 to 4 µg/mL (≈ 1.19 to 9.49 µM)
[2]
  MIC: 2 to 8 µg/mL (≈ 4.74 to 19 µM)
Serratia marcescens
  MIC: > 256 µg/mL
Proteus vulgaris
  MIC: 16 µg/mL (≈ 37.9 µM)
[3]
  MIC: 2 to 8 µg/mL (≈ 4.74 to 19 µM)
Escherichia coli [4]
  MIC: 0.5 to 4 µg/mL (≈ 1.19 to 9.49 µM)
[5]
  MIC: 0.5 µg/mL (≈ 1.19 µM)
Escherichia hermannii
  MIC: 1 µg/mL (≈ 2.37 µM)
Salmonella typhimurium
  MIC: 2 to 8 µg/mL (≈ 4.74 to 19 µM)
[6]
  MIC: 2 to 8 µg/mL (≈ 4.74 to 19 µM)
[7]
  MIC: 0.5 µg/mL (≈ 1.19 µM)
Streptococcus agalactiae
  MIC: 128 µg/mL (≈ 304 µM)
Cronobacter sakazakii
  MIC: 8 µg/mL (≈ 19 µM)
Escherichia coli [8]
  MIC: 0.5 to 4 µg/mL (≈ 1.19 to 9.49 µM)
Streptococcus pneumoniae
  MIC: 64 µg/mL (≈ 152 µM)
Klebsiella aerogenes
  MIC: 4 µg/mL (≈ 9.49 µM)
Enterococcus faecium
  MIC: 256 µg/mL (≈ 607 µM)
[9]
  MIC: 2 to 8 µg/mL (≈ 4.74 to 19 µM)
Staphylococcus aureus [10]
  MIC: 0.5 µg/mL (≈ 1.19 µM)
[11]
  MIC: 2 to 8 µg/mL (≈ 4.74 to 19 µM)
Salmonella enteritidis
  MIC: 2 to 8 µg/mL (≈ 4.74 to 19 µM)
Escherichia coli [12]
  MIC: 0.5 to 4 µg/mL (≈ 1.19 to 9.49 µM)
Staphylococcus aureus [13]
  MIC: 0.5 µg/mL (≈ 1.19 µM)
Escherichia coli [14]
  MIC: 0.5 to 4 µg/mL (≈ 1.19 to 9.49 µM)
Citrobacter freundii
  MIC: 8 µg/mL (≈ 19 µM)
[15]
  MIC: 2 to 8 µg/mL (≈ 4.74 to 19 µM)
Escherichia coli [16]
  MIC: 0.5 to 4 µg/mL (≈ 1.19 to 9.49 µM)
